Measured values as given in ChEMBL document CHEMBL5042484, “Design of SARS-CoV-2 PLpro Inhibitors for COVID-19 Antiviral Therapy Leveraging Binding Cooperativity” (J Med Chem, 2022).
Calls of active or inactive are those of the source. No cut-off for these calls is given here.

Legend:
[1] = system: Severe acute respiratory syndrome coronavirus 2; assay: Inhibition of SARS-CoV-2 PLpro assessed as viral PLpro-mediated deubiquitination using Ub-AMC as substrate at 30 uM preincubated for 10 mins followed by substrate addition measured for 15 mins by fluorescence plate reader assay
In short: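 Run like the RLRGG-AMC PLpro assay (HEPES pH 7.5 buffer, 10 min preincubation, 15 min fluorescence read), but with 80 nM PLpro and 0.5 µM Ub-AMC as substrate.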

A549 [2] = assay: Cytotoxicity against human A549 cells overexpressing ACE2 receptor assessed as cell viability at 100 uM incubated for 48 hrs by Cell Titer-Glo luminescent assay; type: toxicity, cell-based; details: a549, 48 h
A549 [3] = assay: Cytotoxicity against human A549 cells overexpressing ACE2 receptor assessed as cell viability at < 30 uM incubated for 48 hrs by Cell Titer-Glo luminescent assay; type: toxicity, cell-based; details: a549, 48 h
A549 [4] = assay: Cytotoxicity against human A549 cells overexpressing ACE2 receptor assessed as cell viability at <50 uM incubated for 48 hrs by Cell Titer-Glo luminescent assay; type: toxicity, cell-based; details: a549, 48 h
[5] = system: Severe acute respiratory syndrome coronavirus 2; assay: Inhibition of SARS-CoV-2 PLpro assessed as viral PLpro-mediated deISGylation using ISG-15-AMC as substrate at 30 uM preincubated for 10 mins followed by substrate addition measured for 15 mins by fluorescence plate reader assay
In short: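 Run like the RLRGG-AMC PLpro assay (HEPES pH 7.5 buffer, 10 min preincubation, 15 min fluorescence read), but with 4 nM PLpro and 0.5 µM ISG15-AMC as substrate.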

[6] = Binding affinity to […] sensor chip immobilized His-tagged SARS-CoV-2 PLpro assessed as equilibrium dissociation constant by surface plasmon resonance analysis; design: species or system Severe acute respiratory syndrome coronavirus 2
A549 [7] = assay: Cytotoxicity against human A549 cells overexpressing ACE2 receptor assessed as cell viability at <10 uM incubated for 48 hrs by Cell Titer-Glo luminescent assay; type: toxicity, cell-based; details: a549, 48 h
[8] = Drug concentration in C57BL/6J mouse plasma at 50 mg/kg, ip measured from 0.5 to 5 hrs by analytical analysis; type: ADME, organism-based; details: in vivo, time 0.5-5 hrs
[9] = Inhibition of SARS-CoV-2 PLpro; design: species or system Severe acute respiratory syndrome coronavirus 2
[10] = Inhibition of SARS-CoV-2 PLpro using Z-RLRGG-AMC as substrate preincubated for 10 mins followed by substrate addition measured for 15 mins by fluorescence plate reader assay; design: species or system Severe acute respiratory syndrome coronavirus 2

Cc1ccc(NC2CNC2)cc1C(=O)N[C@H](C)c1cccc(-c2ccc(CNC3CCCC3)s2)c1
inhibition [1]: Active
Activity (A549 [2]): Toxic
Activity (A549 [3]): Non-Toxic
Activity (A549 [4]): Non-Toxic
inhibition [5]: Active
Kd [6]: 0.235 µM

Cc1ccc(NC2CNC2)cc1C(=O)N[C@H](C)c1cccc(-c2ccc(CN3CCCC3)s2)c1
inhibition [1]: Active
Activity (A549 [2]): Toxic
Activity (A549 [3]): Non-Toxic
Activity (A549 [7]): Non-Toxic
inhibition [5]: Active
concentration [8]: 12 µM

COC(=O)/C=C/CNC(=O)CNC(=O)[C@H](CN)NC(=O)[C@H](CCc1ccc(O)cc1)NC(C)=O
IC50 [9]: 50 µM

Cc1ccc(NC2CNC2)cc1C(=O)N[C@H](C)c1cccc(-c2cccs2)c1 (single isomer, unassigned)
inhibition [1]: Active
inhibition [5]: Active

CNC(=O)C[C@@H](NC(=O)c1cc(N(C)C2CNC2)ccc1C)c1cccc2ccccc12
IC50 [10]: Not Active
Kd [6]: > 1000 µM

Cc1ccc(N)cc1C(=O)N[C@H](CCO)c1cccc2ccccc12
IC50 ([10]; read-out: IC50): 100 µM

COC(=O)/C=C/CNC(=O)CNC(=O)[C@H](CN)NC(=O)[C@H](CCc1nc2ccccc2s1)NC(C)=O
IC50 [9]: 50 µM

Cc1ccc(NC2CNC2)cc1C(=O)N[C@H](C)c1cccc2ccccc12
inhibition [1]: Active
inhibition [5]: Active

Cc1ccc(N)cc1C(=O)N[C@H](C)c1cccc2ccccc12
inhibition [1]: Active
inhibition [5]: Active
